The list is not random: actives were taken first. Their share in the collection is about 4.8%.
PAFAH1B2 FP inh – PAFAH1B2 (human) inhibition; P68402; recombinant PAFAH1B2, FP-rhodamine activity probe, fluorescence polarization; inhibition, % at 3.39 µM; actives 1.2% (n = 340,000); AID 492953;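 active = inhibition above the mean of all tested compounds plus 3 SD, cut at about 24% in these data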;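 also: 0% = enzyme with DMSO and 100% = wells lacking PAFAH1B2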
Target sequence (P68402 whole entry, looked up): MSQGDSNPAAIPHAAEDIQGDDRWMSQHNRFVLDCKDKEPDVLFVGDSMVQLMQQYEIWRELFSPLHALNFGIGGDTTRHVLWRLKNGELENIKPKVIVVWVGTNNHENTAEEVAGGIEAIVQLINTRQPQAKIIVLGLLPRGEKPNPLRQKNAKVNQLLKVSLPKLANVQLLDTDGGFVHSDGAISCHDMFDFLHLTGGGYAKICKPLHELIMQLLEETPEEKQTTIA
NR3A LBD binder – NR3A (human) ligand-binding domain modulation; NR3A LBD differential scanning fluorimetry, Tm shift; 0% = protein alone, 100% = glycine-bound protein; Tm shift relative to glycine control, % at 25 µM; actives 2.5% (n = 340,000); AID 1259313;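 active = melting temperature shift of at least 10% of the positive control shift, at one fixed dose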
UCH37 DUB inh – blocks the human deubiquitinase UCH37 | inhibition, % (no concentration beside the values) | actives 0.33% (n = 330,000) | purified proteasome/UCH37, Ub-AMC cleavage fluorescence;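 active = mean inhibition over replicate wells above about 20%, limit read from the data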;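 also: 0% = compound-free wells with enzyme and 100% = wells lacking proteasome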
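Signal – fluorescence, ex 355 nm, em 460 nm · System – Proteasome-bound UCH37 · Input – 0.15 nM proteasome as dispensed · Timing – 30 min preincubation with enzyme, 25 min cleavage at room temperature · Read-out basis – percent inhibition of cleavage signal versus uninhibited and no-proteasome wells · Medium – Tris-HCl pH 7.4 with ATP-MgCl2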
PAFAH2 FP inh – inhibitors of human PAFAH2; Q99487; recombinant PAFAH2, FP-rhodamine activity probe, fluorescence polarization; inhibition, % at 3.39 µM; actives 0.99% (n = 340,000); AID 492956;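 active = inhibition above the mean over all tested compounds plus 3 SD, cut at about 30% in these data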;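 also: inhibitors block probe labeling of enzyme so polarization drops; 0% = enzyme with DMSO and 100% = wells lacking PAFAH2 protein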
pPAFAH FP inh – inhibitors of human plasma PAF acetylhydrolase (pPAFAH). Q13093. recombinant pPAFAH, FP-rhodamine probe fluorescence polarization. inhibition, % at 3.39 µM. actives 1.5% (n = 330,000). AID 463082;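 active = inhibition above the mean inhibition across the screen plus 3 SD, cut at about 25% in these data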;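 also: inhibitors block binding of the rhodamine activity-based probe so polarization drops; 0% = enzyme with DMSO and 100% = wells lacking pPAFAH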
PAFAH1B3 FP inh – inhibitors of human PAFAH1B3 | recombinant PAFAH1B3, FP-rhodamine probe, fluorescence polarization | inhibition, % at 3.39 µM | actives 0.28% (n = 340,000) | AID 492972 | Q15102;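 active = inhibition above the screen-wide average of all tested compounds plus 3 SD, cut at about 25% in these data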;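 also: 0% = enzyme with DMSO only and 100% = wells lacking PAFAH1B3 protein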
Target sequence (Q15102 whole entry, looked up): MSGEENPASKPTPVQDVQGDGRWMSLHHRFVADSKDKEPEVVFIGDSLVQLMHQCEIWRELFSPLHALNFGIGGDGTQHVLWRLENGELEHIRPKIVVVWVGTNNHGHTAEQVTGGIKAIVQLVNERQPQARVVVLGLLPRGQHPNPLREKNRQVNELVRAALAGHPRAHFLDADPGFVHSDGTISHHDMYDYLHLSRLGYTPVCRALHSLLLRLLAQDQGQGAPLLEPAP
Active calls of the source: *; . = not tested or not shown.

SMILES | PAFAH1B2 FP inh | NR3A LBD binder | UCH37 DUB inh | PAFAH2 FP inh | pPAFAH FP inh | PAFAH1B3 FP inh
NS(=O)(=O)c1ccc(NC(=S)NC(=O)c2ccc(Br)o2)cc1 | -2.9 | 5.1 | . | -1.1 | -3.3 | 8.3
O=C(NN=Cc1ccsc1)c1cc2ccccc2o1 | . | . | -53.9 | . | . | .
O=C(COc1cccc2ccccc12)NN=Cc1ccc(Sc2nc3ccccc3s2)o1 | . | . | 1.9 | . | . | .
O=S(=O)(O)c1cc(O)c2c(O)c(N=Nc3cc(Cl)ccc3O)c(S(=O)(=O)O)cc2c1 | 33.7* | -12.2 | 34.0* | 48.6* | 33.2* | 35.4*
CCOC(=O)N/N=C/c1ccc(OCCSc2ccc(Cl)cc2)c(OC)c1 | 17.7 | -13.3 | . | 1.2 | 34.4* | 3.2
NNc1nc2c(Cl)c(Cl)ccc2s1 | 3.9 | 11.1* | 3.5 | 5.8 | 12.4 | 4.6
CC1(C)CC(=O)c2c(O)c(-c3ccccc3)c(=O)n(-c3ccccc3)c2C1 | 3.5 | 11.5* | -1.3 | -2.2 | 1.1 | 6.1
ON=Cc1ccccc1OCc1ccccc1F | . | . | 2.6 | . | . | .
Cc1cccc(NN=C2COC(C)(C)CC2=O)c1 | . | . | 8.3 | . | . | .
O=C(Nc1ccc([N+](=O)[O-])cc1)Nc1nc(-c2ccc(Cl)s2)cs1 | 9.1 | 416.3* | 2.2 | -15.8 | 1.8 | 0.0
CCCCCCCCC(=O)NN=C(C)c1ccco1 | . | . | 2.3 | . | . | .
Cc1ccc(C=N/N=C2/NC(=O)C(CC(=O)N3CCOCC3)S2)cc1 (centres undefined) | . | . | 10.4 | . | . | .
COc1ccccc1Nc1ccc(NC(=O)c2cccc([N+](=O)[O-])c2C)cc1 | 8.0 | 19.1* | 5.3 | -3.8 | 19.0 | 15.9
CCOC(C)=Nn1c2nc3ccccc3nc2c2c(=O)n(CC(C)C)c(C)nc21 | . | . | 5.3 | . | . | .
COc1ccccc1CNC(=O)COC(=O)c1ccncc1 | 8.1 | 1.7 | -2.0 | 5.9 | 0.6 | 11.1
CCCCP(=O)(CCCC)Cc1ccccc1 | 2.3 | -1.6 | 0.3 | 5.4 | 2.5 | -8.6
O=C(O)CCN1C(=O)C2C3CC(C2C1=O)C1C(c2ccccc2)c2sc(=O)n(-c4ccccc4)c2SC31 (centres undefined) | 10.5 | -3.2 | 2.4 | 2.3 | 3.7 | 3.5
FC(F)(F)COc1nc(OCC(F)(F)F)nc(N2CCN(c3ccccc3)CC2)n1 | 1.6 | 12.0* | -1.4 | 1.0 | 9.5 | 13.2
COc1ccc(OC)c(-n2nnnc2SCC(=O)NCc2ccc3c(c2)OCO3)c1 | 9.4 | 10.5* | 2.2 | 5.3 | 1.0 | -7.8
COc1cccc(=O)c2c(C)n(-c3cc(C)cc(C)c3)c(C)c12 | 7.2 | -4.9 | 6.1 | 58.8* | 23.5 | -0.4
Cn1c(=NNC(=O)c2ccccc2Cl)sc2ccccc21 | . | . | 0.5 | . | . | .
O=C(NC=NO)C1=NOC(CNc2ncc(C(F)(F)F)cc2Cl)C1 (centres undefined) | . | . | 1.1 | . | . | .
Cc1cccc(C)c1-n1c(C)cc(/C=N/NC(=O)c2ccncc2)c1C | -2.6 | -2.2 | . | -4.4 | 13.9 | 11.1
COc1cc(NC(=O)c2ccc(OC)c([N+](=O)[O-])c2)ccc1NC(=O)c1ccco1 | -5.8 | 17.0* | 4.2 | -0.9 | -0.8 | -4.5
COc1cc(C=NNC(=O)CCn2nnc3ccccc32)ccc1O | . | . | -1.1 | . | . | .
SMILES | PAFAH1B2 FP inh | NR3A LBD binder | UCH37 DUB inh | PAFAH2 FP inh | pPAFAH FP inh | PAFAH1B3 FP inh
CC(=O)c1ccc(NC(=O)COC(=O)C2C3CC4OC(=O)C2C4C3)cc1 (centres undefined) | -5.5 | 0.8 | 4.2 | 25.3 | 0.3 | 6.0
COc1cc2c(cc1NC(=O)CSc1nc3ccccc3[nH]1)oc1ccccc12 | -14.2 | 14.2* | 2.0 | -24.2 | -15.4 | -15.6
O=C(COC(=O)c1ccc(C(F)(F)F)cc1)Nc1cccc(S(=O)(=O)N2CCCCC2)c1 | -8.4 | 6.2 | 5.1 | 0.3 | 15.4 | -2.1
Cc1ccc(C)c(NS(=O)(=O)c2ccc3oc(=O)ccc3c2)c1 | 0.1 | 1.6 | 3.1 | -4.1 | 5.0 | 2.1
Cc1cc(C)c(C)c(N=Nc2nc3ccccc3n2C)c1C | -6.2 | 19.0* | 3.3 | 7.1 | 12.2 | 8.9
COc1ccc(CCNC(=O)CSc2ccc(-c3cccs3)nn2)cc1 | 1.0 | 29.2* | -0.9 | -2.7 | 0.6 | -1.4
CCC(=O)Nc1ccc(N2CCOCC2)c(S(=O)(=O)Nc2ccc(OC)cc2)c1 | 4.5 | 0.0 | 5.3 | -4.5 | 1.6 | 9.9
Cc1sc2ncnc(N3CCC(C(=O)Nc4ccc(OC(F)F)c(Cl)c4)CC3)c2c1C | -4.2 | 10.0* | 2.7 | -24.1 | -15.1 | -8.1
Cc1ccc(C)c(N2C(=O)CSC2=NNC(=O)c2ccccc2Cl)c1 | . | . | 5.2 | . | . | .
O=C(Nc1cccc(Cl)c1)Nc1cc(S(=O)(=O)N2CCCCC2)ccc1Cl | -67.9 | 11.3* | 1.4 | -117.4 | -68.4 | -154.7
CCC(=O)Nc1ccc(C(C)=NNS(=O)(=O)c2ccc(C)cc2)cc1 | . | . | 0.3 | . | . | .
O=C(COC(=O)CNS(=O)(=O)c1ccc(Br)cc1Cl)NC1CCCC1 | 12.1 | 18.1* | 3.6 | -3.9 | 1.9 | 7.7
CCCOc1cc(N)ccc1C(=O)OCCN(CC)CC | 1.8 | -1.3 | 0.5 | -12.5 | 1.5 | -2.6
CCc1ccc(C(=O)COC(=O)CNC(=O)Cc2ccccc2)cc1 | 4.0 | 1.1 | . | 1.0 | 6.0 | 5.2
O=C(Nc1ccc(N2CCOCC2)c(Cl)c1)c1ccc(F)cc1 | -5.5 | -0.8 | 1.6 | 0.5 | 1.0 | 4.9
O=C(CSc1nc2c(c(=O)n1-c1ccc(Br)cc1)SCC2)Nc1nccs1 | -2.5 | 5.9 | 6.4 | 0.4 | -4.0 | -1.9
COc1ccc(C=NNC(=O)c2nonc2N)cc1OC | . | . | 10.7 | . | . | .
COc1ccc(NC(=O)c2ccc(CNS(=O)(=O)c3cccc(OC)c3)cc2)cc1 | 4.2 | -9.7 | 2.2 | 1.9 | 2.1 | 4.6
O=C(COC(=O)CCc1c[nH]c(=O)[nH]1)Nc1ccccc1 | 0.9 | -0.8 | 2.7 | 33.8* | 2.1 | -0.8
CC1(C)N=C(C=NO)CN1O | . | . | 1.6 | . | . | .
CCC(=O)/C=C1/Sc2ccccc2N1CC | 1.1 | -2.6 | 22.1* | 9.8 | 2.6 | 3.9
CN(C)c1ccc(N2C(=O)CC(c3ccccc3)CC2=O)cc1 | 1.4 | 2.0 | 1.6 | 0.4 | -0.9 | 0.8
Cc1ccsc1C=Nn1cnnc1 | . | . | 5.2 | . | . | .
Nc1nonc1-n1nnc(C(=O)N/N=C/c2ccc(OCc3ccccc3)cc2)c1COc1ccc(F)cc1 | 0.7 | 19.1* | . | -1.5 | 0.2 | 2.0
CC(Cc1ccccc1)=NNC(=O)c1ccccn1 | . | . | 2.6 | . | . | .
O=C(CCSc1ccc(Cl)cc1)N1CCCCCC1 | 66.3* | -1.7 | 3.8 | 7.6 | 6.5 | 1.6
O=[N+]([O-])c1ccc2nc(NS(=O)(=O)c3ccc(Cl)cc3)sc2c1 | 15.1 | 18.5* | 6.6 | 0.0 | -1.2 | 2.3
Cc1[nH]n(-c2ncc(-c3ccccc3)s2)c(=O)c1C(c1ccc(Cl)cc1)C(C#N)C#N (centres undefined) | 7.6 | 12.5* | 1.0 | 29.3 | 27.1* | 14.4
CC(C)NC(=O)c1ccc(CSCc2ccccc2Cl)o1 | 6.9 | -0.4 | 5.0 | 7.3 | 6.4 | 3.7
Cc1snc(SCC(=O)c2ccc(Cl)cc2)c1C#N | 4.8 | -1.0 | 1.1 | 0.0 | -4.4 | 1.6

Screening results deposited in PubChem BioAssay by several laboratories.
